# Data from ChEMBL document CHEMBL5329156, “Discovery and development of novel substituted monohydrazides as potent antifungal agents” (RSC Med Chem, 2023).
# What was measured:
# J774.A1 = test: Cytotoxicity against J774A.1 cells assessed as reduction in cell viability at 31.3 microg/ml; format: toxicity, cell-based; settings: mouse, dose 31.3 µg/ml
# Summary of the method: (§1)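 Cells in DMEM with 10% FBS and 1% Pen/Strep, seeded at 10,000 cells/well and held overnight at 37 °C, 5% CO2. Compounds added at final 31.3-0.12 µg/mL (0.05% DMSO vehicle) for 24 h. Resazurin then added for 6 h; fluorescence read at ex 560/em 590. Triton X-100 1% as positive control; values normalized to vehicle. Run in quadruplicate.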
# HEK293 = test: Cytotoxicity against human HEK-293 cells assessed as reduction in cell viability at 31.3 microg/ml; format: toxicity, cell-based; settings: dose 31.3 µg/ml; summary of the method: as §1
# Candida albicans [1] = test: Antifungal activity against Candida albicans ATCC 10231 assessed as fungal growth inhibition by double dilution method; format: functional
# Summary of the method: (§2)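 Broth microdilution after CLSI M27-A3/M38-A2 with minor changes. Single colony grown overnight in YPD at 35 °C, 200 rpm. Compound final range 0.06-31.3 µg/mL; incubated 48 h at 35 °C.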
# Candida albicans [2] = test: Antifungal activity against Candida albicans ATCC 64124 assessed as fungal growth inhibition by double dilution method; format: functional
# Summary of the method: (§3)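 Broth microdilution after CLSI M27-A3/M38-A2 with minor modifications. A single colony was grown overnight in YPD at 35 °C with shaking at 200 rpm. Cells were mixed 1:1 with compound (final 0.06-31.3 µg/mL, from DMSO stocks) and incubated 48 h at 35 °C.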
# Candida albicans [3] = test: Antifungal activity against itraconazole/fluconazole susceptible Candida albicans ATCC MYA-2876 assessed as fungal growth inhibition by double dilution method; format: functional; summary of the method: as §3
# Candida albicans [4] = test: Antifungal activity against itraconazole/fluconazole resistant Candida albicans ATCC 90819 assessed as fungal growth inhibition by double dilution method; format: functional; summary of the method: as §3
# Candida albicans [5] = test: Antifungal activity against itraconazole/fluconazole susceptible Candida albicans ATCC MYA-2310 assessed as fungal growth inhibition by double dilution method; format: functional; summary of the method: as §3
# Candida albicans [6] = test: Antifungal activity against itraconazole/fluconazole resistant Candida albicans ATCC MYA-1237 assessed as fungal growth inhibition by double dilution method; format: functional; summary of the method: as §3
# Candida albicans [7] = test: Antifungal activity against itraconazole/fluconazole resistant Candida albicans ATCC MYA-1003 assessed as fungal growth inhibition by double dilution method; format: functional; summary of the method: as §3
# Nakaseomyces glabratus [8] = test: Antifungal activity against Candida glabrata ATCC 2001 assessed as fungal growth inhibition by double dilution method; format: functional; summary of the method: as §2
# Pichia kudriavzevii = test: Antifungal activity against Pichia kudriavzevii ATCC 6258 assessed as fungal growth inhibition by double dilution method; format: functional; summary of the method: as §2
# Nakaseomyces glabratus [9] = test: Antifungal activity against Candida glabrata ATCC 22019 assessed as fungal growth inhibition by double dilution method; format: functional; summary of the method: as §2
# [Candida] auris [10] = Antifungal activity against Candida auris AR Bank # 0384 assessed as fungal growth inhibition by double dilution method; format: functional; settings: Candidozyma auris; summary of the method: as §2
# [Candida] auris [11] = Antifungal activity against Candida auris AR Bank # 0390 assessed as fungal growth inhibition by double dilution method; format: functional; settings: Candidozyma auris; summary of the method: as §2
# Cryptococcus neoformans = test: Antifungal activity against Cryptococcus neoformans ATCC MYA-895 assessed as fungal growth inhibition by double dilution method; format: functional; summary of the method: as §2
# Aspergillus terreus = test: Antifungal activity against Aspergillus terreus ATCC MYA-3633 assessed as fungal growth inhibition by double dilution method; format: functional
# Aspergillus fumigatus [12] = test: Antifungal activity against Aspergillus fumigatus NRRL 163 assessed as fungal growth inhibition by double dilution method; format: functional
# Aspergillus flavus = test: Antifungal activity against Aspergillus flavus ATCC MYA-3631 assessed as fungal growth inhibition by double dilution method; format: functional
# Aspergillus nidulans = test: Antifungal activity against Aspergillus nidulans ATCC 38163 assessed as fungal growth inhibition by double dilution method; format: functional
# Aspergillus fumigatus [13] = test: Antifungal activity against Aspergillus fumigatus NRRL 5109 assessed as fungal growth inhibition by double dilution method; format: functional
# Aspergillus fumigatus [14] = test: Antifungal activity against Aspergillus fumigatus NRRL 6113 assessed as fungal growth inhibition by double dilution method; format: functional
compound,measurement,setting,value
C[C@@H](c1ncncc1F)[C@](O)(Cn1cncn1)c1ccc(F)cc1F [VORICONAZOLE],Activity,J774.A1,Non-Toxic
same,Activity,HEK293,Non-Toxic
COc1cccc(NNC(=O)c2cccc(F)n2)c1,MIC,Candida albicans [1],0.98 mg/L
same,MIC,Candida albicans [2],0.98 mg/L
same,MIC,Candida albicans [3],0.49 mg/L
same,MIC,Candida albicans [4],3.9 mg/L
same,MIC,Candida albicans [5],1.95 mg/L
same,MIC,Candida albicans [6],1.95 mg/L
same,MIC,Candida albicans [7],0.98 mg/L
same,MIC,Nakaseomyces glabratus [8],15.6 mg/L
same,MIC,Pichia kudriavzevii,0.24 mg/L
same,MIC,Nakaseomyces glabratus [9],3.9 mg/L
same,MIC,[Candida] auris [10],1.95 mg/L
same,MIC,[Candida] auris [11],0.98 mg/L
same,MIC,Cryptococcus neoformans,0.49 mg/L
same,MIC,Aspergillus terreus,3.9 mg/L
same,MIC,Aspergillus fumigatus [12],15.6 mg/L
same,MIC,Aspergillus flavus,> 31.3 mg/L
same,MIC,Aspergillus nidulans,1.95 mg/L
same,MIC,Aspergillus fumigatus [13],7.8 mg/L
same,MIC,Aspergillus fumigatus [14],> 31.3 mg/L
